Measurements reported in ChEMBL document CHEMBL1158683, “Cytotoxic sesquiterpenoids from Ratibida columnifera” (1999).
In brackets after ≈: the same amount, converted by molar mass. Values belong to the compound of their own block, whether it stands above or below them. Activity calls are given as the source filed them. No cut-off for these calls is given here.

Key:
[1] = Cytotoxicity against human BC1 cells; assay type: functional; details: read-out: ED50 (the source's name)
Lu1 = assay: Cytotoxicity against human Lu1 cells; assay type: functional; details: read-out: ED50 (the source's name)
Col2 = assay: Cytotoxicity against human Col2 cells; assay type: functional; details: read-out: ED50 (the source's name)
KB = assay: Cytotoxicity against human KB cells; assay type: functional; details: read-out: ED50 (the source's name)
[2] = Cytotoxicity against human multidrug-resistant KB-V1+ cells in presence of vinblastine; assay type: functional; details: read-out: ED50 (the source's name)
[3] = Cytotoxicity against human multidrug-resistant KBV1 cells in absence of vinblastine; assay type: functional; details: KB-V1, read-out: ED50 (the source's name)
LNCaP = assay: Cytotoxicity against hormone-dependent human LNCaP cells; assay type: functional; details: read-out: ED50 (the source's name)
ASK = assay: Cytotoxicity against human ASK cells at 20 ug/mL; assay type: functional, cell-based
HT = assay: Cytotoxicity against human HT cells; assay type: functional; details: read-out: ED50 (the source's name)
[4] = Cytotoxicity against human U373 cells; assay type: functional, U-373MG ATCC; details: U373 MG, read-out: ED50 (the source's name)
ZR-75-1 = assay: Cytotoxicity against hormone-dependent human ZR751 cells; assay type: functional; details: read-out: ED50 (the source's name)
A2780 [5] = assay: Induction of apoptosis in human p53 wild type A2780S at 0.15 uM after 24 hrs by TdT assay; assay type: functional
Procedure, shortened: (§1)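 A2780S (p53 wild-type) and A2780R (p53 mutant) ovarian carcinoma cells were exposed for 24 h at 0–30 µM. Cells (10^6) were trypsinized and fixed in 1% methanol-free formaldehyde/PBS for 15 min on ice. They were washed twice with PBS and fixed in 80% EtOH at −20 °C for 16 h. A TdT assay (APO-Direct kit, minor modifications) then scored % apoptotic cells.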

A2780 [6] = assay: Induction of apoptosis in human p53 wild type A2780S at 1.5 uM after 24 hrs by TdT assay; assay type: functional; procedure, shortened: as §1
A2780 [7] = assay: Induction of apoptosis in human p53 wild type A2780S at 7.5 uM after 24 hrs by TdT assay; assay type: functional; procedure, shortened: as §1
A2780 [8] = assay: Induction of apoptosis in human p53 wild type A2780S at 15 uM after 24 hrs by TdT assay; assay type: functional; procedure, shortened: as §1
A2780 [9] = assay: Induction of apoptosis in human p53 wild type A2780S at 30 uM after 24 hrs by TdT assay; assay type: functional; procedure, shortened: as §1
A2780 [10] = assay: Induction of apoptosis in human p53 […] at 15 uM after 24 hrs by TdT assay; assay type: functional; details: in the assay text read “A2780R” for “A2780S”; procedure, shortened: as §1
A2780 [11] = assay: Induction of apoptosis in human p53 […] at 30 uM after 24 hrs by TdT assay; assay type: functional; details: in the assay text read “A2780R” for “A2780S”; procedure, shortened: as §1
[12] = Inhibition of tubulin polymerization at 10 to 100 uM
[13] = target: T1, DNA topoisomerase 1 (Homo sapiens) (UniProt P11387); assay: Inhibition of topoisomerase 1 at 10 to 100 uM
T1 sequence (whole entry): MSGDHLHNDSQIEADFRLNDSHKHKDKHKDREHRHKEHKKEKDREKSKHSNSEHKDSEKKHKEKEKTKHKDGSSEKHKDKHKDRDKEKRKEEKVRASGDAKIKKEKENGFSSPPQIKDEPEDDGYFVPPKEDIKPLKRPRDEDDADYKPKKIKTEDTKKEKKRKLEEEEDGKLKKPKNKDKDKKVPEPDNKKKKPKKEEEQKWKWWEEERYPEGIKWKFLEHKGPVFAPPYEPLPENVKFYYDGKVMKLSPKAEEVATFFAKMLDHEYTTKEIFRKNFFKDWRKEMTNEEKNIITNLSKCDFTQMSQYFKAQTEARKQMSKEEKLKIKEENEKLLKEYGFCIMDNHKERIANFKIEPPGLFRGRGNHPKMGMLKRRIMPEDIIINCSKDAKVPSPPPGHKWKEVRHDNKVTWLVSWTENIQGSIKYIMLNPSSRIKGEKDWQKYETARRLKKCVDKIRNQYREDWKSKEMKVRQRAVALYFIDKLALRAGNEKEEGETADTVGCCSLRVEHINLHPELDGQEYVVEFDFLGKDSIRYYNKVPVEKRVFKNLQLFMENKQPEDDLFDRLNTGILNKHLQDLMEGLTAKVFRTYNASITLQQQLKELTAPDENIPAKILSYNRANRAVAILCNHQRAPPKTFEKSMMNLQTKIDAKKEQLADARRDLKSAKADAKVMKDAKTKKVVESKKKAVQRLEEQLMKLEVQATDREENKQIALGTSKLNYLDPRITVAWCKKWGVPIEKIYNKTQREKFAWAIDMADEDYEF

[14] = Inhibition of topoisomerase 2 at 10 to 100 uM
Nucleic Acid = assay: Binding affinity to DNA assessed as DNA intercalation; assay type: nucleic-acid assay
M109 [15] = assay: Antitumor activity against mouse M109 cells xenografted CDF1 mouse model at 8 mg/kg, ip for 5 days; assay type: functional; details: route intraperitoneal
Procedure, shortened: (§2)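 A 2% w/v brei of M109 murine lung carcinoma was prepared in RPMI from harvested solid tumors. Female CDF1 mice (six per group) were implanted ip with 0.5 mL. Compound was given ip daily for 5 days, beginning 1 day after implantation. The endpoint was lifespan, expressed as %T/C (treated over control lifespan × 100%).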

M109 [16] = assay: Antitumor activity against mouse M109 cells xenografted CDF1 mouse model at 24 mg/kg, ip for 5 days; assay type: functional; details: route intraperitoneal; procedure, shortened: as §2
A2780R = assay: Induction of apoptosis in human p53 mutant A2780R at 1.5 uM after 24 hrs by TdT assay
A2780 [17] = assay: Induction of apoptosis in human p53 mutant A2780R at 7.5 uM after 24 hrs by TdT assay
A2780 [18] = assay: Induction of apoptosis in human p53 mutant A2780R at 0.15 uM after 24 hrs by TdT assay
A-431 = assay: Cytotoxicity against human A431 cells; assay type: functional; details: read-out: ED50 (the source's name)
[19] = Cytotoxicity against human Mel2 cells; assay type: functional; details: read-out: ED50 (the source's name)

Compound: C=C1C(=O)O[C@@H]2[C@@H]1CC(=O)[C@H](C)[C@@](O)(C(=O)/C=C/C)[C@H]2OC(=O)C(C)CC (stereo partly drawn)
EC50 [1]: 0.5 µg/mL (≈ 1.32 µM)
EC50 (Lu1): 2.3 µg/mL (≈ 6.08 µM)
EC50 (Col2): 1.2 µg/mL (≈ 3.17 µM)
EC50 (KB): 1.1 µg/mL (≈ 2.91 µM)
EC50 [2]: 1.1 µg/mL
EC50 [3]: 2 µg/mL (≈ 5.29 µM)
EC50 (LNCaP): 0.4 µg/mL (≈ 1.06 µM)
Activity (ASK): inactive

Compound: C=C1C(=O)O[C@@H]2[C@@H]1[C@H]1O[C@H]1[C@H](C)[C@@](O)(C(=O)/C=C/C)[C@H]2OC(=O)/C(C)=C\C
EC50 [1]: 0.3 µg/mL (≈ 0.797 µM)
EC50 (HT): 0.16 µg/mL (≈ 0.425 µM)
EC50 (Lu1): 0.5 µg/mL (≈ 1.33 µM)
EC50 (Col2): 0.8 µg/mL (≈ 2.13 µM)
EC50 (KB): 0.3 µg/mL (≈ 0.797 µM)
EC50 [2]: 0.9 µg/mL
EC50 [3]: 0.2 µg/mL (≈ 0.531 µM)
EC50 [4]: 0.2 µg/mL (≈ 0.531 µM)
Activity (ASK): inactive

Compound: C=C1C(=O)O[C@@H]2[C@@H]1C[C@@H](O)[C@H](C)[C@@](O)(C(=O)CC(C)O)[C@H]2OC(=O)C(C)CC (stereo partly drawn)
EC50 [1]: 9 µg/mL (≈ 22.6 µM)
EC50 (Lu1): 16.8 µg/mL (≈ 42.2 µM)
EC50 (Col2): 8.7 µg/mL (≈ 21.8 µM)
EC50 (KB): 12.7 µg/mL (≈ 31.9 µM)
EC50 [2]: > 20 µg/mL
EC50 [3]: > 20 µg/mL
EC50 (LNCaP): 8.1 µg/mL (≈ 20.3 µM)
Activity (ASK): inactive

Compound: C=C1C(=O)O[C@@H]2[C@@H]1CC[C@H](C)[C@@](O)(C(=O)/C=C/C)[C@H]2OC(=O)/C(C)=C\C
EC50 [1]: 0.8 µg/mL (≈ 2.21 µM)
EC50 (HT): 0.4 µg/mL (≈ 1.1 µM)
EC50 (Lu1): 0.4 µg/mL (≈ 1.1 µM)
EC50 (Col2): 0.9 µg/mL (≈ 2.48 µM)
EC50 (KB): 0.4 µg/mL (≈ 1.1 µM)
EC50 [2]: 0.3 µg/mL
EC50 [3]: 1.6 µg/mL (≈ 4.41 µM)
EC50 (LNCaP): 1 µg/mL (≈ 2.76 µM)
EC50 (ZR-75-1): 1.4 µg/mL (≈ 3.86 µM)
EC50 [4]: 0.2 µg/mL (≈ 0.552 µM)
Activity (ASK): inactive

Compound: C=C1C(=O)O[C@@H]2[C@@H]1CC(=O)[C@H](C)[C@@](O)(C(=O)CC(C)OC)[C@H]2OC(=O)C(C)CC (stereo partly drawn)
EC50 [1]: 1.2 µg/mL (≈ 2.92 µM)
EC50 (Lu1): 4.4 µg/mL (≈ 10.7 µM)
EC50 (Col2): 3.1 µg/mL (≈ 7.55 µM)
EC50 (KB): 6.6 µg/mL (≈ 16.1 µM)
EC50 [2]: 5 µg/mL
EC50 [3]: 4 µg/mL (≈ 9.75 µM)
EC50 (LNCaP): 0.5 µg/mL (≈ 1.22 µM)
Activity (ASK): inactive

Compound: C=C[C@@](C)(O)C[C@@H](O)/C=C(\C)CC/C=C(\C)COC(C)=O
EC50 [1]: 8.7 µg/mL (≈ 29.4 µM)
EC50 (HT): 9.5 µg/mL (≈ 32.1 µM)
EC50 (Lu1): > 20 µg/mL
EC50 (Col2): 6.2 µg/mL (≈ 20.9 µM)
EC50 (KB): 3.5 µg/mL (≈ 11.8 µM)
EC50 [2]: > 20 µg/mL
EC50 [3]: 10.9 µg/mL (≈ 36.8 µM)
EC50 (LNCaP): > 20 µg/mL
EC50 [4]: 6.3 µg/mL (≈ 21.3 µM)
Activity (ASK): inactive

Compound: C=C1C(=O)O[C@@H]2[C@@H]1[C@@H](O)C[C@H](C)[C@@](O)(C(=O)/C=C/C)[C@H]2OC(=O)/C(C)=C\C
EC50 [1]: 4.2 µg/mL (≈ 11.1 µM)
EC50 (Lu1): 2.3 µg/mL (≈ 6.08 µM)
EC50 (Col2): 5.7 µg/mL (≈ 15.1 µM)
EC50 (KB): 1.4 µg/mL (≈ 3.7 µM)
EC50 [2]: 1.7 µg/mL
EC50 [3]: 3 µg/mL (≈ 7.93 µM)
EC50 (LNCaP): 0.4 µg/mL (≈ 1.06 µM)
EC50 (ZR-75-1): 1.4 µg/mL (≈ 3.7 µM)
Activity (ASK): inactive

Activity [12]: inactive
Activity [13]: inactive
Activity [14]: inactive
Activity (Nucleic Acid): inactive
Compound: C=C1C(=O)O[C@@H]2[C@@H]1C[C@@H](O)[C@H](C)[C@@](O)(C(=O)/C=C/C)[C@H]2OC(=O)C(C)CC (stereo partly drawn)
EC50 [1]: 0.8 µg/mL (≈ 2.1 µM)
EC50 (Lu1): 0.9 µg/mL (≈ 2.37 µM)
EC50 (Col2): 1.1 µg/mL (≈ 2.89 µM)
EC50 (KB): 1 µg/mL (≈ 2.63 µM)
EC50 [2]: 1.6 µg/mL
EC50 [3]: 0.9 µg/mL (≈ 2.37 µM)
EC50 (LNCaP): 0.5 µg/mL (≈ 1.31 µM)
Activity (ASK): inactive
Activity (A2780 [5]): 1.17%
Activity (A2780 [6]): 1.27%
Activity (A2780 [7]): 61.31%
Activity (A2780 [8]): 51.67%
Activity (A2780 [9]): 78.14%
Activity (A2780 [10]): 31.87%
Activity (A2780 [11]): 49.25%
T/C (M109 [15]): 103%
T/C (M109 [16]): 113%
Activity (A2780R): 1.66%
Activity (A2780 [17]): 2.63%
Activity (A2780 [18]): 0.77%

Compound: COc1c(O)cc2oc(-c3ccc(O)cc3)cc(=O)c2c1O [HISPIDULIN]
EC50 [1]: > 20 µg/mL
EC50 (HT): 10.1 µg/mL (≈ 33.6 µM)
EC50 (Lu1): > 20 µg/mL
EC50 (Col2): > 20 µg/mL
EC50 (KB): 18.8 µg/mL (≈ 62.6 µM)
EC50 [2]: 1.3 µg/mL
EC50 [3]: 8.7 µg/mL (≈ 29 µM)
EC50 (A-431): 1.2 µg/mL (≈ 4 µM)
EC50 (LNCaP): 7.1 µg/mL (≈ 23.6 µM)
EC50 (ZR-75-1): 1.2 µg/mL (≈ 4 µM)
EC50 [4]: 8.8 µg/mL (≈ 29.3 µM)
Activity (ASK): inactive
EC50 [19]: 14.6 µg/mL (≈ 48.6 µM)

Compound: C=C1C(=O)O[C@@H]2[C@@H]1C[C@@H](O)[C@H](C)[C@@](O)(C(=O)/C=C/C)[C@H]2OC(=O)/C(C)=C\C
EC50 [1]: 0.6 µg/mL (≈ 1.59 µM)
EC50 (HT): 0.3 µg/mL (≈ 0.793 µM)
EC50 (Lu1): 1.1 µg/mL (≈ 2.91 µM)
EC50 (Col2): 0.5 µg/mL (≈ 1.32 µM)
EC50 (KB): 0.3 µg/mL (≈ 0.793 µM)
EC50 [2]: 1.3 µg/mL
EC50 [3]: 1.2 µg/mL (≈ 3.17 µM)
EC50 (A-431): 0.2 µg/mL (≈ 0.529 µM)
EC50 (LNCaP): 0.16 µg/mL (≈ 0.423 µM)
EC50 (ZR-75-1): 0.2 µg/mL (≈ 0.529 µM)
EC50 [4]: 0.2 µg/mL (≈ 0.529 µM)
Activity (ASK): inactive
EC50 [19]: 0.5 µg/mL (≈ 1.32 µM)
